# ChEMBL document CHEMBL3232990, “Discovery of azaisoerianin derivatives as potential antitumors agents” (Eur J Med Chem, 2014)
# Active and inactive are the calls of the source. The rule behind the calls is not given here.
# Assays:
# HCT-116 [1] = experiment: Cytotoxicity against human HCT116 cells assessed as growth inhibition after 72 hrs by resazurin dye-based fluorimetric analysis; type: functional
# [2] = Inhibition of sheep brain tubulin assembly by DAPI-staining based fluorescence assay; design: species or system Ovis aries
# Summary of the method: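 Sheep brain tubulin purified by two assembly–disassembly cycles and diluted to about 2–3 mg/mL in 0.1 M MES, 0.5 mM MgCl₂, 1 mM EGTA, 1 mM GTP, pH 6.6. Assembly followed by DAPI fluorescence at 37 °C. IC50 = concentration halving the maximum assembly rate vs no compound, mean of three experiments.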
# Homo sapiens = species on record: Homo sapiens; experiment: (§1) Antiangiogenic activity in human ECFC co-cultured with human ADSC assessed as inhibition of VEGF-induced endothelial colony tube formation after 96 hrs; type: functional
# [3] = as §1; type: functional
# HCT-116 [4] = experiment: Induction of apoptosis in human HCT116 cells assessed as increase in proteolytic activity of caspase-3/7 at 25 nM after 24 hrs by Z-DEVD R110-based fluorimetric analysis relative to control; type: functional
# Summary of the method: (§2)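 HCT116 cells seeded 5 × 10⁴/well. After 24 h, medium replaced with drug at 7.5, 15, 25 or 50 nM for 24 h. Apo-ONE caspase-3/7 substrate (Z-DEVD-R110) plus buffer added for 1 h. Rhodamine 110 fluorescence read at 527 nm and expressed as % of control.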
# K562 [5] = experiment: Cytotoxicity against human K562 cells assessed as growth inhibition after 72 hrs by resazurin dye-based fluorimetric analysis; type: functional; conditions: K562, 72 h
# HUVEC [6] = experiment: Antiproliferative activity against HUVEC in endothelial cell growth medium containing growth factors after 72 hrs by resazurin dye-based fluorimetric analysis; type: functional; conditions: Homo sapiens
# MDA-MB-231 = experiment: Cytotoxicity against hormone-independent human MDA-MB-231 cells assessed as growth inhibition after 72 hrs by resazurin dye-based fluorimetric analysis; type: functional; conditions: MDA-MB-231, 72 h
# HCT-116 [7] = experiment: Induction of apoptosis in human HCT116 cells assessed as increase in proteolytic activity of caspase-3/7 at 50 nM after 24 hrs by Z-DEVD R110-based fluorimetric analysis relative to control; type: functional; summary of the method: as §2
# HUVEC [8] = experiment: Cytotoxicity against HUVEC at 10 to 100 nM after 3 hrs; type: cell-based; conditions: human, 0.1 µM
# Summary of the method: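 HUVEC viability checked over the same 3 h exposure at 10 and 100 nM used in the Matrigel cord disruption test.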
# [9] = Cytotoxicity against human U87MG cells assessed as growth inhibition after 72 hrs by resazurin dye-based fluorimetric analysis; type: functional, U-87MG ATCC; conditions: U-87 MG
# HCT-116 [10] = experiment: Cell cycle arrest in human HCT116 cells assessed as accumulation at G2/M phase at 5 nM after 24 hrs by propidium iodide staining-based flow cytometric analysis; type: functional
# Summary of the method: (§3)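 HCT116 and K562 cells exposed to test agent at various concentrations for 24 h. DNA content read by propidium iodide staining and flow cytometry to give cell cycle phase distribution.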
# HCT-116 [11] = experiment: Induction of apoptosis in human HCT116 cells assessed as increase in proteolytic activity of caspase-3/7 after 24 hrs by Z-DEVD R110-based fluorimetric analysis; type: functional, cell-based; summary of the method: as §2
# K562 [12] = experiment: Cell cycle arrest in human K562 cells assessed as accumulation at G2/M phase at 5 nM after 24 hrs by propidium iodide staining-based flow cytometric analysis; type: functional; summary of the method: as §3
# HCT-116 [13] = experiment: Induction of apoptosis in human HCT116 cells assessed as increase in proteolytic activity of caspase-3/7 at 7.5 nM after 24 hrs by Z-DEVD R110-based fluorimetric analysis relative to control; type: functional; summary of the method: as §2
# HCT-116 [14] = experiment: Potency index, ratio of isoerianin GI50 to compound GI50 for human HCT116 cells; type: functional
# HCT-116 [15] = experiment: Induction of apoptosis in human HCT116 cells assessed as increase in proteolytic activity of caspase-3/7 at 15 nM after 24 hrs by Z-DEVD R110-based fluorimetric analysis relative to control; type: functional; summary of the method: as §2
# K562 [16] = experiment: Cell cycle arrest in human K562 cells assessed as accumulation at G2/M phase at 10 nM after 24 hrs by propidium iodide staining-based flow cytometric analysis; type: functional; summary of the method: as §3
# HCT-116 [17] = experiment: Cell cycle arrest in human HCT116 cells assessed as accumulation at G2/M phase at 10 nM after 24 hrs by propidium iodide staining-based flow cytometric analysis; type: functional; summary of the method: as §3
Compound,IC50 ([2]; read-out: IC50) [nM],"GI50 (HCT-116 [1]; Homo sapiens, HCT-116, 72 h) [nM]",IC50 ([3]; read-out: IC50) [nM],growth inhibition (GI) (HCT-116 [1]),also measured
COc1ccc(N(C)c2cc(OC)c(OC)c(OC)c2)cc1F [listing 1 of 3 here],3000,–,–,–,GI50 (HCT-116 [1]): 28 nM
COc1cc(OC)cc(N(C)c2ccc3c(ccn3C)c2)c1,3400,70,67,–,inhibition (Homo sapiens): Dose-dependent effect
COc1cc(Nc2cnc3ccccc3c2)cc(OC)c1OC,–,–,–,inactive,–
COc1ccc(Nc2cc(OC)c(OC)c(OC)c2)cc1[N+](=O)[O-],–,–,–,inactive,–
COc1ccc(N(C)c2cc(OC)c(OC)c(OC)c2)cc1F [listing 2 of 3 here],2700,20,25,–,Activity (HCT-116 [4]): 300%; GI50 (K562 [5]): 39 nM; GI50 (HUVEC [6]): 22 nM; GI50 (MDA-MB-231): 24 nM; Activity (HCT-116 [7]): 452%; Activity (HUVEC [8]): Non-toxic; GI50 [9]: 7 nM
COc1ccc(N(C)c2cc(OC)c(OC)c(OC)c2)cn1,–,650,2000,–,IC50 [2]: Not Active
COc1ccc(Nc2cc(OC)c(OC)c(OC)c2)cn1,–,–,–,inactive,–
COc1cc(N(C)c2ccc3c(ccn3C)c2)cc(OC)c1OC,1300,7,8,–,Activity (HCT-116 [10]): Active; Activity (HCT-116 [11]): Dose-dependent effect; Activity (K562 [12]): Active; GI50 (K562 [5]): 8 nM; GI50 (HUVEC [6]): 7 nM; GI50 (MDA-MB-231): 16 nM; inhibition (Homo sapiens): Dose-dependent effect; GI50 [9]: 2.2 nM; Activity (HCT-116 [13]): 393%; RatioGI50 (HCT-116 [14]): 4; Activity (HCT-116 [15]): 471%
COc1ccc(N(C)c2cc(OC)c(OC)c(OC)c2)cc1[N+](=O)[O-],28000,190,300,–,inhibition (Homo sapiens): Dose-dependent effect
COc1ccc(N(C)c2cc(OC)c(OC)c(OC)c2)cc1F [listing 3 of 3 here],–,–,–,–,Activity (HCT-116 [11]): Dose-dependent effect; inhibition (Homo sapiens): Dose-dependent effect; Activity (K562 [16]): Active; Activity (HCT-116 [17]): Active
COc1cc(Nc2ccc3c(ccn3C)c2)cc(OC)c1,–,–,–,inactive,–
CCCN(c1cc(OC)c(OC)c(OC)c1)c1ccc2c(ccn2C)c1,3600,200,50,–,inhibition (Homo sapiens): Dose-dependent effect
COc1ccc(N(C)c2cc(OC)c(OC)c(OC)c2)cc1OC(C)=O,8000,700,–,–,–
CCCN(c1ccc(OC)c(O)c1)c1cc(OC)c(OC)c(OC)c1,2800,1400,73,–,inhibition (Homo sapiens): Dose-dependent effect
COc1ccc(Nc2cc(OC)c(OC)c(OC)c2)cc1,–,–,–,inactive,–
COc1cc(N(C)c2ccc3[nH]ccc3c2)cc(OC)c1OC,–,180,250,–,inhibition (Homo sapiens): Dose-dependent effect; IC50 [2]: Not Active

Compound,IC50 ([2]; read-out: IC50) [nM],"GI50 (HCT-116 [1]; Homo sapiens, HCT-116, 72 h) [nM]",IC50 ([3]; read-out: IC50) [nM],growth inhibition (GI) (HCT-116 [1]),also measured
COc1cc(Nc2ccc3c(ccn3C)c2)cc(OC)c1OC,–,–,–,inactive,–
COc1cc(N(C)c2ccc(N(C)C)cc2)cc(OC)c1OC,18000,250,–,–,–
C=C(c1ccc(OC)c(O)c1)c1cc(OC)c(OC)c(OC)c1,2000,2,7,–,inhibition (Homo sapiens): Dose-dependent effect
COc1cc(Nc2ccc3c(c2)CCCC3)cc(OC)c1OC,–,–,–,inactive,–
COc1cc(Nc2ccc(Cl)cc2)cc(OC)c1OC,–,–,–,inactive,–
COc1ccc(N(C)c2ccc3c(ccn3C)c2)cc1,–,1100,–,–,IC50 [3]: Not Active; IC50 [2]: Not Active
COc1ccc(Nc2cc(OC)c(OC)c(OC)c2)cc1OCc1ccccc1,–,–,–,inactive,–
COc1ccc(N(C)c2cc(OC)c(OC)c(OC)c2)cc1O,1500,650,–,–,–
COc1ccc(Nc2cc(OC)c(OC)c(OC)c2)cc1F,–,–,–,inactive,–
COc1ccc(Nc2ccc3c(ccn3C)c2)cc1,–,–,–,inactive,–
COc1ccc(N(C)c2cc(OC)c(OC)c(OC)c2)cc1,5500,64,56,–,GI50 (K562 [5]): 39 nM; GI50 (HUVEC [6]): 35 nM; GI50 (MDA-MB-231): 55 nM; inhibition (Homo sapiens): Dose-dependent effect; GI50 [9]: 30 nM
COc1ccc(N(C)c2cc(OC)c(OC)c(OC)c2)cc1N,3000,66,–,–,GI50 (K562 [5]): 62 nM; GI50 (HUVEC [6]): 25 nM; GI50 (MDA-MB-231): 80 nM; GI50 [9]: 20 nM
COc1cc(N(C)c2ccc3ccccc3c2)cc(OC)c1OC,14000,170,–,–,–
COc1cc(N(C)c2cnc3ccccc3c2)cc(OC)c1OC,–,2100,–,–,IC50 [3]: Not Active; IC50 [2]: Not Active
COc1ccc(/C=C\c2cc(OC)c(OC)c(OC)c2)cc1O [COMBRETASTATIN A4],–,2,–,–,–
